# TAAR1 ag – human TAAR1 agonists, primary screen, Fluo-8 calcium fluorescence, CHO RD-HGA16 cells. activation, % at 3 µM. 360,000 compounds, 0.99% hits. Trace amine-associated receptor 1 (Homo sapiens), Q96RJ0. vehicle wells 0%, saturating PEA agonist 100%;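 active means activation above the mean activation of all test compounds in the run plus 3 SD, cut at about 38% in these data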
#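 test system = CHO RD-HGA16 cells carrying human TAAR1 plus Gα16 | schedule = 17-24 h seeding, 75 min 37 °C dye, 30 min RT | compound dosing = 3 µM single concentration | control set = DMSO and PEA EC100 | replicates = n 1 | signal = Fluo-8 fluorescence, 5 s baseline then 140 s kinetic read | measure = percent activation vs PEA EC100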
# GPR7 antag – GPR7 receptor antagonists, primary screen, cell-based, fluorescence, single concentration. GPR7-expressing cells, fluorescence antagonist assay. inhibition, % at 4.4 µM. 290,000 compounds, 1.1% hits. AID 1861, 2009; in the data active means inhibition above about 16%, passing the limit was not always enough;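 further: cells stimulated with the agonist NPW; 0% = agonist with vehicle and 100% = vehicle without agonist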
# Target sequence (P48145 whole entry, looked up): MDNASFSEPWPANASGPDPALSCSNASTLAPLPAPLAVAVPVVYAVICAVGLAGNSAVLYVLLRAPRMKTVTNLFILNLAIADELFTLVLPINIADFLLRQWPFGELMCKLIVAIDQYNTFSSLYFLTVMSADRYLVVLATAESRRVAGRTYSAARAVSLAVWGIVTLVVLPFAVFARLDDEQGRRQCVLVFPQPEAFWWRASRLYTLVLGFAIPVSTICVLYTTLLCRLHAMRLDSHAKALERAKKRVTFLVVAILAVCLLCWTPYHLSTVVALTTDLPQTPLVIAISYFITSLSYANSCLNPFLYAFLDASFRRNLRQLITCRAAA
# CHO parental Ca – ATP-evoked calcium signal inhibitors, parental CHO, primary screen, counter-screen for OX1R antagonist project, cell-based, fluorescence, Fluo-8 calcium dye. parental CHO-K1, ATP-induced calcium, Fluo-8 fluorescence. inhibition, % at 5.6 µM. 330,000 compounds, 0.63% hits. AID 463079, 2010;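 active means inhibition above that plate's mean sample inhibition plus 3 SD, cut at about 26% in these data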;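 further: 0% = ATP-challenged DMSO wells and 100% = DMSO wells without ATP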
#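 Material: Parental CHO cells | Reagent: ATP | Compound dosing: Single nominal dose of 5.6 µM per compound | Detection: Intracellular calcium via Fluo-8 no-wash fluorescent dye | Read-out: % inhibition of ATP-induced calcium mobilization | Benchmarks: Low control ATP plus DMSO, high control DMSO only | Replicates: Singlicate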
# OX1R antag-1 – OX1R (HCRTR1) antagonists, primary screen, fluorescence, CHO/OX1R cells, Fluo-8 calcium, orexin A | inhibition, % at 5 µM | 330,000 compounds, 0.43% hits | Fluo-8 calcium fluorescence;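 active means inhibition above its plate's threshold, mean inhibition of all tested compounds on the plate plus 3 SD, cut at about 37% in these data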;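 further: 0% = orexin A challenge wells and 100% = SB-334867-A antagonist wells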
# Target sequence (O43613 whole entry, looked up): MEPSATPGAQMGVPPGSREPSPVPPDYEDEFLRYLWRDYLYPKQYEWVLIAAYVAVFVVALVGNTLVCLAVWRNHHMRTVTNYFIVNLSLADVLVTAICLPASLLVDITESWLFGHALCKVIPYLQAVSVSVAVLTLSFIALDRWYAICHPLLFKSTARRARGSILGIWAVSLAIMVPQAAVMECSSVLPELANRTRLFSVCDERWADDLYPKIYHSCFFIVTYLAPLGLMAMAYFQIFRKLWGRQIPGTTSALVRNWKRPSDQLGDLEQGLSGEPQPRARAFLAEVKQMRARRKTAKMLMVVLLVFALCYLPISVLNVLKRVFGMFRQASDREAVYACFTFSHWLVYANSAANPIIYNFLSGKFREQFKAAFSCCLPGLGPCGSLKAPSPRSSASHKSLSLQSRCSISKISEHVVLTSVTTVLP
# OX1R antag-2 – antagonists of human orexin 1 receptor (OX1R). Orexin/Hypocretin receptor type 1 (Homo sapiens), O43613. OX1R-expressing cells, FRET antagonist read-out. inhibition, % at 6.6 µM. 330,000 compounds, 1.8% hits. AID 485270, 2010; in the data active means inhibition mostly above about 38%, no sharp cut-off; inactive means mostly below about 40%;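 further: 0% = agonist challenge alone and 100% = reference antagonist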
# TAAR1 antagonist – human TAAR1 antagonists, primary screen, Fluo-8 calcium fluorescence, CHO RD-HGA16 cells | Trace amine-associated receptor 1 (Homo sapiens), Q96RJ0 | antagonist | inhibition, % at 3 µM | 360,000 compounds, 1.5% hits | AID 624466, 2012;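 active means inhibition above a per-plate cutoff, the mean inhibition of test compounds on that plate plus 3 SD, cut at about 49% in these data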;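 further: 0% = DMSO plus EC80 beta-PEA response and 100% = DMSO alone without agonist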
#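 Assay system: CHO-derived RD-HGA16 cells stably expressing human TAAR1 plus Gα16. Timing: 140 s kinetic read after compound, 140 s after agonist. Technique: kinetic Fluo-8 calcium fluorescence measurement. Measure: % inhibition of agonist calcium response.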
# GPR7 antag cf – GPR7 receptor antagonists, confirmation, cell-based, fluorescence, single concentration | AID 1952, 2009 | 2,400 compounds, 52% hits | shares compounds with GPR7 antag | GPR7-expressing cells, calcium fluorescence antagonist mode | inhibition, % at 4.4 µM; in the data active means inhibition above about 24%;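 further: stimulated with the GPR7 agonist NPW; 0% = agonist plus vehicle and 100% = vehicle alone without agonist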
# MCHR1 antag – MCHR1 antagonists in cells, counter-screen for GPR7 antagonist project, cell-based, fluorescence, human | inhibition, % at 4.4 µM | 2,400 compounds, 62% hits | shares compounds with GPR7 antag | MCHR1-expressing cells, fluorescence antagonist assay | AID 2148, 2009; in the data active means inhibition above about 22%;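 further: 0% = vehicle with agonist and 100% = vehicle without agonist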
# OX1R Fluo8 conf – OX1R (HCRTR1) antagonists, confirmation, fluorescence, CHO/OX1R cells, Fluo-8 calcium, orexin A | 1,100 compounds, 38% hits | shares compounds with OX1R antag-1 | orexin A calcium Fluo-8 fluorescence | inhibition, % at 5 µM; in the data active means inhibition above about 29%;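 further: 0% = agonist challenge alone and 100% = reference antagonist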
# CHO Ca counter – ATP-evoked calcium inhibition in parental CHO, counter-screen for OX1R antagonist project, cell-based, fluorescence, CHO-K1, triplicate. shares compounds with OX1R antag-1. ATP-induced calcium, Fluo-8 fluorescence. inhibition, % at 5.6 µM. 1,100 compounds, 9.3% hits. AID 492965, 2010;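 active means inhibition above a per-plate limit, the mean inhibition of that plate's test compounds plus 3 SD, cut at about 25% in these data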;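 further: 0% = ATP challenge with DMSO and 100% = DMSO without ATP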
# OX1R HTRF confirm – OX1R (HCRTR1) antagonists, confirmation, cell-based, HTRF; shares compounds with OX1R antag-2; OX1R-expressing cells, HTRF antagonist assay; inhibition, % at 6.6 µM; 1,800 compounds, 49% hits; AID 492964, 2010; in the data active means inhibition above about 55%;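 further: CHO cells expressing OX1R stimulated with orexin A at about EC80; 0% = agonist challenge alone and 100% = reference antagonist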
# CHO-K1 HTRF cnt – signal inhibition in parental CHO-K1 cells, counter-screen for OX1R antagonist project, cell-based, HTRF; shares compounds with OX1R antag-2; HTRF counterscreen; inhibition, % at 6.6 µM; 1,800 compounds, 48% hits; AID 493232, 2011; in the data active means inhibition above about 17%;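 further: 0% = agonist challenge with vehicle and 100% = vehicle alone without agonist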
# * hit, by the source's call; · = no result given. A selection: hits, their analogues and other compounds. The true share with any hit is near 4.6%.
SMILES,TAAR1 ag,GPR7 antag,CHO parental Ca,OX1R antag-1,OX1R antag-2,TAAR1 antagonist,others
Cc1cc(C)c(C(=O)N2CCC3(CC2)OCCO3)c(C)c1,-1,-5,-15,-1,10,1,
O=C(NC1CCCCC1)[C@@H]1CC=C[C@@H]2CCN(Cc3ccccc3)C(=O)[C@@H]21,5,·,-13,42,75*,-3,OX1R Fluo8 conf=47*;CHO Ca counter=-8;OX1R HTRF confirm=74*;CHO-K1 HTRF cnt=-2
O=C1NC(=O)N(Cc2ccc(F)cc2)C(=O)/C1=C\C=C\c1ccco1,17,-5,2,3,3,30,
O=C(c1ccccc1)C(Cc1ccccc1)N1CCOCC1 (stereo unspecified),-1,·,·,·,·,-1,
N#Cc1ccc(NC(=S)N2Cc3cc(Br)ccc3-n3nncc3C2)cc1,8,·,·,·,·,9,
O=c1ccc2cc(O[C@@H]3O[C@@H](CO)[C@H](O)[C@@H](O)[C@@H]3O)c(O)cc2o1,7,10,4,14,3,-21,
Cn1c(O)c(/C=C/C=Nc2ccccc2)c(=O)n(C)c1=S,41*,4,12,33,15,34,OX1R Fluo8 conf=33*;CHO Ca counter=36*
COc1ccccc1C(=O)Nc1ccc2c(c1)CC1(C(=O)N(C)C(=O)N(C)C1=O)C1CCCN21 (stereo unspecified),-1,-12,-15,29,67*,-22,OX1R Fluo8 conf=43*;CHO Ca counter=-4;OX1R HTRF confirm=90*;CHO-K1 HTRF cnt=20*
OC12CCCCC1C(c1ccccc1)NCC2 (stereo unspecified),1,23*,5,4,-2,-3,GPR7 antag cf=8;MCHR1 antag=-1
COC(=O)C1=C(c2ccc(OCc3ccccc3)cc2)C[C@@H]2CC[C@H]1N2C(=O)NCc1cccc(C(F)(F)F)c1,14,·,-12,11,10,4,
CN(C)c1ccc(-[n+]2c(-c3ccccc3)cc(-c3ccccc3)cc2-c2ccccc2)cc1,13,59*,·,·,·,34,GPR7 antag cf=79*;MCHR1 antag=78*
COC(=O)C1=C(c2ccccc2OCc2ccccc2)C[C@@H]2CC[C@H]1N2C(=O)NCc1cccc(C(F)(F)F)c1,10,·,-21,61*,23,36,OX1R Fluo8 conf=19;CHO Ca counter=-17
O=C(c1cc(Br)ccc1Cl)N1CCC2(CC1)OCCO2,14,5,-1,45*,6,6,OX1R Fluo8 conf=1;CHO Ca counter=14
Cc1cccc(C(=O)Nc2ccc3c(c2)CC2(C(=O)N(C)C(=O)N(C)C2=O)C2CCCN32)c1 (stereo unspecified),·,-16,-25,-15,6,·,
NC1C2CN3CCN(C2)CC1(c1ccccc1)C3 (stereo unspecified),2,-15,2,-4,5,3,
O=c1[nH]c(=S)[nH]c(O)c1N=Nc1ccc2c(c1)OCCO2,-2,-18,-3,-9,146*,-11,OX1R HTRF confirm=62*;CHO-K1 HTRF cnt=66*
O=C(NCCN1CCC2(CC1)C(=O)NCN2c1ccccc1)c1cccnc1Cl,0,·,·,·,·,-3,
CC(=O)NCC1=C(c2ccc(S(C)(=O)=O)cc2)C[C@@H]2CC[C@H]1N2CCOc1ccccc1,3,·,·,·,·,-9,
O=C1NC(=O)N(CC2CCCO2)C(=O)/C1=C/c1cccs1 (stereo unspecified),4,7,-10,-9,12,-37,
O=c1[nH]c(O)c(N=Nc2cccc(S(=O)(=O)N3CCOCC3)c2)c(=O)[nH]1,3,-10,0,-5,88*,8,OX1R HTRF confirm=55*;CHO-K1 HTRF cnt=79*
Cc1ccc(OC(=O)N(C)C[C@@H]2OCc3cnnn3CCCC(=O)N([C@H](C)CO)C[C@H]2C)cc1,4,·,·,·,·,-11,
OCC[n+]1c2ccccc2nc2ccc(N3CCOCC3)cc21,5,-10,0,-3,113*,-26,OX1R HTRF confirm=40;CHO-K1 HTRF cnt=76*
COc1ccccc1NC(=O)COC(=O)c1cn(C)c2ccccc12,4,·,-3,47*,54*,29,OX1R Fluo8 conf=-1;CHO Ca counter=-12;OX1R HTRF confirm=26;CHO-K1 HTRF cnt=-1
O=c1[nH]c(O)c(N=Nc2ccc(S(=O)(=O)N3CCOCC3)cc2)c(=O)[nH]1,2,-5,-7,5,44,-7,
Cc1occc1C(=O)N1CCC2(CC1)OCCO2,5,33*,-9,-14,11,2,GPR7 antag cf=2;MCHR1 antag=-3
SMILES,TAAR1 ag,GPR7 antag,CHO parental Ca,OX1R antag-1,OX1R antag-2,TAAR1 antagonist,others
O=[N+]([O-])c1ccc(N2CCCCCC2)c2nonc12,162*,41*,93*,102*,103*,66*,GPR7 antag cf=51*;MCHR1 antag=61*
Cc1cccc(N2C(=O)NC(=O)/C(=C\c3cc(C)n(-c4sc5c(c4C#N)CCCC5)c3C)C2=O)c1C,5,0,-6,-15,9,9,
COc1ccc(C(=O)C2CCCN(CC3CCCCC3)C2)cc1OC (stereo unspecified),2,·,·,·,·,-12,
O=C(Nc1cccc(Cl)c1)OC1CN2CCC1CC2 (stereo unspecified),7,22*,46*,21,57,24,GPR7 antag cf=53*;MCHR1 antag=58*
O=c1[nH]c(=S)[nH]c(O)c1N=Nc1cccc(S(=O)(=O)N2CCOCC2)c1,2,-11,-4,-13,97*,-18,OX1R HTRF confirm=60*;CHO-K1 HTRF cnt=66*
COC(=O)C1=C(c2ccc(F)cc2F)C[C@@H]2CC[C@H]1N2C(=O)N1CCC(O)(c2ccc(Cl)cc2)CC1,0,·,-34,-15,1,27,

# Screening data deposited in PubChem by The Scripps Research Institute Molecular Screening Center.
